Data: ChEMBL document CHEMBL1800028, “Analogues of 4-[(7-Bromo-2-methyl-4-oxo-3H-quinazolin-6-yl)methylprop-2-ynylamino]-N-(3-pyridylmethyl)benzamide (CB-30865) as potent inhibitors of nicotinamide phosphoribosyltransferase (Nampt)” (J Med Chem, 2010)
Activity calls are given as the source filed them. The rule behind the calls is not given here.

Assays:
[1] = target: T1, Nicotinamide phosphoribosyltransferase (Homo sapiens, UniProt P43490); experiment: Inhibition of nicotinamide phosphoribosyltransferase-catalyzed conversion of nicotinamide to nicotinamide mononucleotide
How it was run: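 Coupled-enzyme format: Nampt turnover of nicotinamide to NMN monitored through a downstream coupled reaction; IC50 determined.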
Target sequence in this assay (P43490 whole entry): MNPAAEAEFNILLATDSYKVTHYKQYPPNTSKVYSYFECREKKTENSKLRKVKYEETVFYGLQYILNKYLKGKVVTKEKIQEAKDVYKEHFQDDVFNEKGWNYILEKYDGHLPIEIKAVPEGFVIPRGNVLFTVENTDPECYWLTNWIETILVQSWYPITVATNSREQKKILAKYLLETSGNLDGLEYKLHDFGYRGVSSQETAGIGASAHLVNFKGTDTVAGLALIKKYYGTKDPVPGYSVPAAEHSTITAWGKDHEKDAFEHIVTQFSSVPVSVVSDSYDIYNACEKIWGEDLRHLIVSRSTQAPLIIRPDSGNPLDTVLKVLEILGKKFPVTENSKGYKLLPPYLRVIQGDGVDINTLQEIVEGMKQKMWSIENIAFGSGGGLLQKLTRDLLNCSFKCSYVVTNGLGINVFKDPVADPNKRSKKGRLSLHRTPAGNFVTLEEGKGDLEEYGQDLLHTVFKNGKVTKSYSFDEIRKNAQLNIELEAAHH

[2] = test system: HCT-116; experiment: Cytotoxicity against human HCT116 cells after 72 hrs; format: functional
How it was run: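 HCT116 colon carcinoma cells treated with compound for 72 h; viability read out as cellular ATP levels.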

[3] = target: T1, Nicotinamide phosphoribosyltransferase; experiment: Inhibition of Nampt activity in H2O2-induced DNA damage in human MCF10A cells stably transfected with PIK3CA (H1047R) assessed as loss of PARP activity; format: cell-based; conditions: MCF-10A
Target sequence in this assay (P43490 whole entry, looked up): as the sequence (P43490 whole entry) above

[4] = test system: HCT-116; experiment: Cytotoxicity against human HCT116 cells after 72 hrs in presence of 10 uM exogenous nicotinic acid; format: functional, cell-based; conditions: HCT-116, 72 h
How it was run: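 HCT116 colon carcinoma cells treated for 72 h with compound plus 10 μM exogenous nicotinic acid to test whether killing depends on Nampt; viability read out as cellular ATP levels.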

[5] = target: Thymidylate synthase (Homo sapiens, UniProt P04818); experiment: Inhibition of thymidylate synthase
Chain of Thymidylate synthase (P04818 whole entry): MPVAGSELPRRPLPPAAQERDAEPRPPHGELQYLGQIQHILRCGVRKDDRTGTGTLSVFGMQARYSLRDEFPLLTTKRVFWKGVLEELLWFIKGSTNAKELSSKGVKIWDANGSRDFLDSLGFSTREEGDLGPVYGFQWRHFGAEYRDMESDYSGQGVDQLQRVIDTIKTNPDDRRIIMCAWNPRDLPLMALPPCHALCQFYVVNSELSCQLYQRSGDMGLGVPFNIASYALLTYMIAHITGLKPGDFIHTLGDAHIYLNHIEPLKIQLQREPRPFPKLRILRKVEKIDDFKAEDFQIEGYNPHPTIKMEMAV

[6] = test system: WIL2; experiment: Cytotoxicity against human W1L2 cells; format: functional, cell-based
[7] = target: T1, Nicotinamide phosphoribosyltransferase; experiment: Inhibition of nicotinamide phosphoribosyltransferase-mediated decrease in cellular NAD level
Target sequence in this assay (P43490 whole entry): as the sequence (P43490 whole entry) above

[8] = target: T1, Nicotinamide phosphoribosyltransferase; experiment: Inhibition of nicotinamide phosphoribosyltransferase-catalyzed conversion of nicotinamide to nicotinamide mononucleotide relative to untreated enzyme; conditions: concentration not given here
Target sequence in this assay (P43490 whole entry, looked up): as the sequence (P43490 whole entry) above

[9] = target: T1, Nicotinamide phosphoribosyltransferase; experiment: Inhibition of nicotinamide phosphoribosyltransferase-catalyzed conversion of nicotinamide to nicotinamide mononucleotide at 10 uM
Target sequence in this assay (P43490 whole entry, looked up): as the sequence (P43490 whole entry) above

IC50 [1] | Structure (SMILES) | Activity [2] | inhibitory concentration [3] | further results
> 10 µM | C#CCN(Cc1coc2nc(N)nc(N)c12)c1ccc(C(=O)NCc2cccnc2)cc1 | >10 µM | > 5 µM | 
0.0042 µM | C#CCN(Cc1ccccc1Cl)c1ccc(C(=O)NCc2cccnc2)cc1 | 2.4 µM | 0.15 µM | EC50 [4]: > 10 µM
 | C#CCN(Cc1cc2c(=O)[nH]c(C)nc2cc1Br)c1ccc(C(=O)NCc2ccncc2)cc1 |  |  | IC50 [5]: 0.156 µM
2.6 µM | Cc1nc2ccc(CN(CC3CC3)c3ccc(C(=O)NCc4cccnc4)cc3)cc2c(=O)n1C | 0.11 µM | 0.019 µM | 
0.0026 µM | CC(C)=CCN(Cc1cc2c(=O)n(C)cnc2cc1Cl)c1ccc(C(=O)NCc2cccnc2)cc1 | 0.0073 µM | 0.0005 µM | EC50 [4]: > 10 µM
0.95 µM | C#CCCN(Cc1ccc2nc(C)n(C)c(=O)c2c1)c1ccc(C(=O)NCc2cccnc2)cc1 | 6.3 µM | 2.9 µM | 
0.013 µM | Cn1cnc2cc(Cl)c(CN(CC3CC3)c3ccc(C(=O)NCc4cccnc4)cc3)cc2c1=O | 0.11 µM | 0.012 µM | 
0.025 µM | CC(C)=CCN(Cc1cc2c(=O)n(C)c(C)nc2cc1Cl)c1ccc(C(=O)NCc2nc3ccccc3[nH]2)cc1 | 6.4 µM | > 5 µM | 
0.25 µM | C#CCN(Cc1ccc2nc(C)n(C)c(=O)c2c1)c1ccc(C(=O)NCc2cccc(F)c2)cc1 | >10 µM | > 5 µM | 
0.42 µM | CC(C)CN(Cc1ccccc1Cl)c1ccc(C(=O)NCc2cccnc2)cc1 |  |  | 
0.6 µM | Nc1nc(N)c2c(CCc3ccc(C(=O)NCc4cccnc4)cc3)c[nH]c2n1 | >10 µM | > 5 µM | 
0.029 µM | Cc1nc2c(c(=O)[nH]1)CN(C(=O)Nc1ccc(C(=O)NCc3cccnc3)cc1)CC2 | >10 µM | > 5 µM | 
0.00055 µM | C#CCN(Cc1cc2c(=O)n(C)c(C)nc2cc1Cl)c1ccc(C(=O)NCc2cccnc2)cc1 | 0.0021 µM | 0.00045 µM | 
0.098 µM | C#CCN(Cc1ccc2nc(C)n(C)c(=O)c2c1)c1ccc(C(=O)NCc2ccc(F)c(F)c2F)cc1 | >10 µM | > 5 µM | 
 | C#CCN(Cc1cc2c(O)nc(C)nc2cc1Br)c1ccc(C(=O)NCc2cccnc2)cc1 |  |  | EC50 [6]: 0.0028 µM
0.21 µM | Cc1noc(C)c1CN(Cc1ccc2nc(C)n(C)c(=O)c2c1)c1ccc(C(=O)NCc2cccnc2)cc1 | 5.3 µM | 0.012 µM | 
7.2 µM | Cc1nc2c(c(=O)[nH]1)CN(C(=O)c1ccc(C(=O)NCc3cccnc3)cc1)CC2 | >10 µM | > 5 µM | 
0.11 µM | O=C(NCc1cccnc1)c1ccc(N(Cc2ccccc2)Cc2ccccc2Cl)cc1 | 0.7 µM | 0.17 µM | 
0.09 µM | Cc1c(Sc2ccc(C(=O)NCCc3cccnc3)cc2)[nH]c2nc(N)nc(N)c12 | >10 µM |  | 

IC50 [1] | Structure (SMILES) | Activity [2] | inhibitory concentration [3] | further results
0.012 µM | C#CCCN(Cc1cc2c(=O)n(C)cnc2cc1Cl)c1ccc(C(=O)NCc2cccnc2)cc1 | 0.15 µM | 0.03 µM | 
0.0061 µM | CC(C)CCN(Cc1ccccc1Cl)c1ccc(C(=O)NCc2cccnc2)cc1 | 0.39 µM | 0.0079 µM | EC50 [4]: > 10 µM
0.0014 µM | CC(C)=CCN(Cc1ccc2nc(C)n(C)c(=O)c2c1)c1ccc(C(=O)NCc2cccnc2)cc1 | 0.0035 µM | 0.00023 µM | 
 | O=C(CCCCCCCn1cc(-c2cccnc2)nn1)Nc1ccccc1-c1ccccc1 |  |  | IC50 [7]: 0.003 µM
0.085 µM | C#CCN(Cc1ccc2nc(C)n(C)c(=O)c2c1)c1ccc(C(=O)NCc2ccc3c(c2)OCO3)cc1 | >10 µM | > 5 µM | 
0.0015 µM | C/C=C/CN(Cc1ccccc1Cl)c1ccc(C(=O)NCc2cccnc2)cc1 | 0.099 µM | 0.0089 µM | 
0.031 µM | CC(C)=CCN(Cc1ccc2nc(C)n(C)c(=O)c2c1)c1ccc(C(=O)NCc2nc3ccccc3[nH]2)cc1 | 1.4 µM | 0.7 µM | 
0.33 µM | CCN(Cc1ccccc1Cl)c1ccc(C(=O)NCc2cccnc2)cc1 | >10 µM | > 5 µM | 
2.8 µM | Cc1[nH]c2nc(N)[nH]c(=O)c2c1Sc1ccc(C(=O)NCc2cccnc2)cc1 |  | > 5 µM | 
0.049 µM | C#CCN(Cc1ccc2nc(C)n(C)c(=O)c2c1)c1ccc(C(=O)NCc2ccc(F)cc2F)cc1 | >10 µM | > 5 µM | 
 | CC(C)=CCN(Cc1cc2c(=O)n(C)nnc2cc1Cl)c1ccc(C(=O)NCc2cccnc2)cc1 | 0.003 µM | 0.0017 µM | 
0.13 µM | C#CCN(Cc1ccc2nc(C)n(C)c(=O)c2c1)c1ccc(C(=O)NCc2nc3ccccc3[nH]2)cc1 | 5.4 µM | > 5 µM | 
1.2 µM | Cc1c(Sc2ccc(C(=O)NCc3cccnc3)cc2)[nH]c2nc(N)nc(N)c12 |  |  | 
0.0029 µM | C/C=C/CN(Cc1ccc2nc(C)n(C)c(=O)c2c1)c1ccc(C(=O)NCc2cccnc2)cc1 | 0.0044 µM | 0.0016 µM | 
0.012 µM | C#CCN(Cc1ccc2ncn(C)c(=O)c2c1)c1ccc(C(=O)NCc2cccnc2)cc1 | 0.3 µM | 0.025 µM | 
> 10 µM | CCCCN(Cc1ccccc1Cl)c1ccc(C(=O)NCc2cccnc2)cc1 |  |  | 
0.04 µM | C#CCN(Cc1cc2c(=O)n(C)c(C)nc2cc1Cl)c1ccc(C(=O)NCc2nc3ccccc3[nH]2)cc1 | 5.7 µM | 3.2 µM | 
0.0038 µM | Cn1cnc2cc(Cl)c(NCc3ccc(C(=O)NCc4cccnc4)cc3)cc2c1=O | 0.42 µM | 0.0093 µM | 
0.0036 µM | C#CCN(Cc1ccc2nc(C)n(C)c(=O)c2c1)c1ccc(C(=O)NCc2cccnc2)cc1 | 0.034 µM | 0.0095 µM | 

IC50 [1] | Structure (SMILES) | Activity [2] | inhibitory concentration [3] | further results
0.015 µM | CCCN(Cc1ccccc1Cl)c1ccc(C(=O)NCc2cccnc2)cc1 | 3.5 µM | 0.24 µM | 
0.0012 µM | CC(C)=CCN(Cc1ccc2ncn(C)c(=O)c2c1)c1ccc(C(=O)NCc2cccnc2)cc1 | 0.004 µM | 0.0004 µM | 
0.0003 µM | C#CCN(Cc1cc2c(=O)n(C)c(CN3CCN(CCCN)CC3)nc2cc1Cl)c1ccc(C(=O)NCc2cccnc2)cc1 | 0.018 µM | 0.0018 µM | 
0.0019 µM | CC(C)=CCN(Cc1ccccc1Cl)c1ccc(C(=O)NCc2cccnc2)cc1 | 0.016 µM | 0.0032 µM | EC50 [4]: > 10 µM
0.034 µM | C#CCN(Cc1ccc2nc(C)n(C)c(=O)c2c1)c1ccc(C(=O)NCc2ccccc2F)cc1 | 9.7 µM | > 5 µM | 
0.15 µM | C#CCN(Cc1ccc2nc(C)n(C)c(=O)c2c1)c1ccc(C(=O)NCc2ccc(Cl)cc2)cc1 | >10 µM | > 5 µM | 
> 10 µM | CN(Cc1ccccc1Cl)c1ccc(C(=O)NCc2cccnc2)cc1 |  |  | 
0.012 µM | Cn1cnc2cc(Cl)c(C(=O)Nc3ccc(C(=O)NCc4cccnc4)cc3)cc2c1=O | 0.73 µM | 0.048 µM | 
0.66 µM | CC(C)=CC(=O)N(Cc1cc2c(=O)n(C)cnc2cc1Cl)c1ccc(C(=O)NCc2cccnc2)cc1 | 4.1 µM | 0.37 µM | 
 | C#CCN(Cc1cc2c(=O)[nH]c(C)nc2cc1Br)c1ccc(C(=O)NCc2ccccn2)cc1 |  |  | IC50 [5]: 0.156 µM; inhibition [8]: 90%
> 10 µM | CC(C)=CC(=O)N(Cc1ccc2nc(C)n(C)c(=O)c2c1)c1ccc(C(=O)NCc2cccnc2)cc1 | >10 µM | 2.2 µM | 
> 10 µM | C#CCN(Cc1ccc2nc(C)n(C)c(=O)c2c1)c1ccc(C(=O)NCC2CCCNC2)cc1 (centres undefined) |  |  | inhibition [9]: inactive
0.03 µM | C#CCN(Cc1ccc2nc(C)n(C)c(=O)c2c1)c1ccc(C(=O)NCc2ccc(F)c(F)c2)cc1 | >10 µM | > 5 µM | 
0.00079 µM | C#CCN(Cc1cc2c(=O)n(C)c(CO)nc2cc1Cl)c1ccc(C(=O)NCc2cccnc2)cc1 | 0.0016 µM | 0.0001 µM | 
0.011 µM | CC(C)=CCN(Cc1cc2c(=O)n(C)c(C)nc2cc1Cl)c1ccc(C(=O)NCc2cccnc2)cc1 | 0.0095 µM | 0.0018 µM | EC50 [4]: > 10 µM
> 10 µM | Cc1nc2ccc(CN(C(=O)C3CC3)c3ccc(C(=O)NCc4cccnc4)cc3)cc2c(=O)n1C | >10 µM | 2.6 µM | 
0.056 µM | Cn1cnc2cc(Cl)c(CN(CC(N)=O)c3ccc(C(=O)NCc4cccnc4)cc3)cc2c1=O | >10 µM | > 1 µM | EC50 [4]: > 10 µM
0.0013 µM | O=C(NCc1cccnc1)c1ccc(N(Cc2ccccc2Cl)CC2CC2)cc1 | 0.059 µM | 0.011 µM | 
0.00031 µM | C#CCN(Cc1cc2c(=O)n(C)c(CN3CCN(C)CC3)nc2cc1Cl)c1ccc(C(=O)NCc2cccnc2)cc1 | 0.00046 µM | 5e-05 µM | EC50 [6]: 0.00049 µM
